Data taken from ChEMBL document CHEMBL1944533, “Synthesis and evaluation of anti-tubercular and antibacterial activities of new 4-(2,6-dichlorobenzyloxy)phenyl thiazole, oxazole and imidazole derivatives. Part 2” (2012).
Values after ≈ are worked out from the molar mass of the structure shown.

Legend:
Format in all cases: functional
[1] = tested on: Mycobacterium tuberculosis; test: Antitubercular activity against Mycobacterium tuberculosis H37Rv after 16 to 24 hrs by microplate alamar blue assay
How it was run: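 DMSO stocks (12.8 mM) two-fold diluted in Middlebrook 7H12 medium (7H9 with casitone, palmitic acid, BSA, catalase); final concentrations 128 down to 0.5. H37Rv inoculum 2 × 10⁵ cfu/mL added, 37 °C for 7 days, then Tween 80 plus Alamar Blue, further 16–24 h. Fluorescence ex 530/em 590 nm; MIC = lowest concentration giving ≥90% fluorescence reduction versus replicate bacteria-only controls.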

Staphylococcus aureus = test: Antibacterial activity against Staphylococcus aureus clinical isolate after 16 to 20 hrs by two fold agar dilution method
How it was run: (§1)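 Two-fold dilutions of test compounds and reference antibiotics made in molten Mueller-Hinton agar held at 37 °C, final range […]; drug-free medium as control. Plates spot-inoculated with culture containing 10⁴ CFU/mL of each clinical isolate, incubated at 37 °C; MIC read as lowest inhibiting concentration.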

Escherichia coli = test: Antibacterial activity against Escherichia coli clinical isolate after 16 to 20 hrs by two fold agar dilution method; how it was run: as §1
Streptococcus pneumoniae [2] = test: Antibacterial activity against Streptococcus pneumoniae clinical isolate after 16 to 20 hrs by two fold agar dilution method; how it was run: as §1
Streptococcus pneumoniae [3] = test: Antibacterial activity against pencillin-resistant Streptococcus pneumoniae after 16 to 20 hrs by two fold agar dilution method; how it was run: as §1

Molecule	MIC [1]	MIC (Staphylococcus aureus)	MIC (Escherichia coli)	MIC (Streptococcus pneumoniae [2])	MIC (Streptococcus pneumoniae [3])
O=C(Nc1nc(-c2ccc(OCc3c(Cl)cccc3Cl)cc2)c(C(=O)O)s1)c1ccc(Cl)cc1Cl	45.5 µM (≈ 25.9 µg/mL)	> 128 µM	> 128 µM	> 128 µM	> 128 µM
NNC(=O)c1ccncc1 [ISONIAZID]	0.81 µM (≈ 0.111 µg/mL)				
COc1ccc(C(=O)Nc2nc(-c3ccc(OCc4c(Cl)cccc4Cl)cc3)c(C(=O)O)s2)cc1	> 128 µM	> 128 µM	> 128 µM	≤ 0.118 µM	> 128 µM
CCOC(=O)c1ncn(-c2ccc(OCc3c(Cl)cccc3Cl)cc2)c1NC(=O)c1ccc(Cl)cc1	> 128 µM				
O=C(Nc1oc(-c2ccc(OCc3c(Cl)cccc3Cl)cc2)nc1C(=O)O)c1ccc(Cl)cc1	> 128 µM				
O=C(Nc1c(C(=O)O)ncn1-c1ccc(OCc2c(Cl)cccc2Cl)cc1)c1ccc(Cl)cc1	> 128 µM				
O=C(Nc1nc(-c2ccc(OCc3c(Cl)cccc3Cl)cc2)c(C(=O)O)s1)c1ccccc1	> 128 µM	> 128 µM	> 128 µM	≤ 0.125 µM	> 128 µM
C=CC(=O)Nc1nc(-c2ccc(OCc3c(Cl)cccc3Cl)cc2)c(C(=O)OCC)s1	7.2 µM (≈ 3.44 µg/mL)	> 128 µM	> 128 µM	≤ 0.131 µM	> 128 µM
CCOC(=O)c1sc(NC(=O)c2ccc(Cl)cc2)nc1-c1ccc(OCc2c(Cl)cccc2Cl)cc1	1 µM (≈ 0.562 µg/mL)	> 128 µM	> 128 µM	7.12 µM (≈ 4 µg/mL)	> 128 µM
COc1c(N2C[C@@H]3CCCN[C@@H]3C2)c(F)cc2c(=O)c(C(=O)O)cn(C3CC3)c12 [MOXIFLOXACIN]	0.5 µM (≈ 0.201 µg/mL)				
CCCC(=O)Nc1nc(-c2ccc(OCc3c(Cl)cccc3Cl)cc2)c(C(=O)OCC)s1	60.8 µM (≈ 30 µg/mL)	> 128 µM	> 128 µM	≤ 0.127 µM	> 128 µM
CCOC(=O)c1sc(NC(=O)c2ccccc2)nc1-c1ccc(OCc2c(Cl)cccc2Cl)cc1	61.2 µM (≈ 32.3 µg/mL)	> 128 µM	> 128 µM	≤ 0.119 µM	> 128 µM
O=C(Nc1nc(-c2ccc(OCc3c(Cl)cccc3Cl)cc2)c(C(=O)O)s1)c1ccc(Cl)cc1	> 128 µM	> 128 µM	> 128 µM	≤ 0.117 µM	> 128 µM
CCCC(=O)Nc1nc(-c2ccc(OCc3c(Cl)cccc3Cl)cc2)c(C(=O)O)s1	> 128 µM	> 128 µM	> 128 µM	≤ 0.134 µM	> 128 µM
CCOC(=O)c1sc(NC(=O)c2ccc(OC)cc2)nc1-c1ccc(OCc2c(Cl)cccc2Cl)cc1	7.6 µM (≈ 4.24 µg/mL)	> 128 µM	> 128 µM	≤ 0.112 µM	> 128 µM
CCOC(=O)c1sc(NC(=O)c2ccc(Cl)cc2Cl)nc1-c1ccc(OCc2c(Cl)cccc2Cl)cc1	25.4 µM (≈ 15.1 µg/mL)	> 128 µM	> 128 µM	> 128 µM	> 128 µM
GENTAMICIN		6.9 µM	0.43 µM	6.9 µM	6.9 µM
CC1(C)S[C@@H]2[C@H](NC(=O)[C@H](N)c3ccccc3)C(=O)N2[C@H]1C(=O)O [AMPICILLIN]		2.7 µM (≈ 0.943 µg/mL)	10.8 µM (≈ 3.77 µg/mL)	0.168 µM (≈ 0.0587 µg/mL)	10.8 µM (≈ 3.77 µg/mL)
O=[N+]([O-])c1cn2c(n1)OC[C@@H](OCc1ccc(OC(F)(F)F)cc1)C2 [PRETOMANID]	0.44 µM (≈ 0.158 µg/mL)				
CCOC(=O)c1nc(-c2ccc(OCc3c(Cl)cccc3Cl)cc2)oc1NC(=O)c1ccc(Cl)cc1	> 128 µM				
